Measured values from ChEMBL document CHEMBL1139464, “SAR and 3D-QSAR studies on thiadiazolidinone derivatives: exploration of structural requirements for glycogen synthase kinase 3 inhibitors” (J Med Chem, 2005).

Tests used:
[1] = target: Glycogen synthase kinase-3 (Oryctolagus cuniculus); assay: Inhibition of rabbit GSK3
[2] = target: Dual specificity mitogen-activated protein kinase kinase 1 (Homo sapiens) (UniProt Q02750); assay: Inhibition of MEK1K at 10 uM
Outline: (§1)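 Pan-kinase selectivity screen run at an outside lab using previously described assays for each kinase. Activated kinase phosphorylates its appropriate peptide or protein substrate with test substance at 10 µM. Percent inhibition is taken against control incubations in which the inhibitor is replaced by DMSO, with staurosporine as reference. Reported as the mean of duplicate determinations.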

[3] = target: Tyrosine-protein kinase Lck (Homo sapiens) (UniProt P06239); assay: Inhibition of protein kinase p56 at 10 uM
Tyrosine-protein kinase Lck (Homo sapiens), sequence (P06239 2-509 limits assumed): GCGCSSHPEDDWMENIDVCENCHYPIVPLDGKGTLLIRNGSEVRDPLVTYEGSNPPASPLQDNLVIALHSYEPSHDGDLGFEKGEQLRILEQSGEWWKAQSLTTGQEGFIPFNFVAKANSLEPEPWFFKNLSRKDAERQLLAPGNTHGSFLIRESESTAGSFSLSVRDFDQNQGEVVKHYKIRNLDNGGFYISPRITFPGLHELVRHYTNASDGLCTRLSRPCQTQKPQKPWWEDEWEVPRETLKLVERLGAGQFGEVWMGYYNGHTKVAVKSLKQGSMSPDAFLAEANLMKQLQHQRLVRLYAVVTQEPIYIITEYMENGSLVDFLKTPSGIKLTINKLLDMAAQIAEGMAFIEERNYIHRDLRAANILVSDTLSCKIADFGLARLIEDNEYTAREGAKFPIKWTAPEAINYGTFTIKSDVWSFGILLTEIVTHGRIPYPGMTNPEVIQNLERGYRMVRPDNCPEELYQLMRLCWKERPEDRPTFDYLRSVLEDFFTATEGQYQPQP
Outline: as §1

[4] = target: Tyrosine-protein kinase ABL1 (Homo sapiens) (UniProt P00519); assay: Inhibition of Abl kinase at 10 uM
Outline: as §1

[5] = target: CaM kinase II (Homo sapiens) (UniProt Q13557+Q13555+Q13554+Q9UQM7); assay: Inhibition of CAMK2 at 10 uM; assay type: protein assay
Outline: as §1

[6] = target: Epidermal growth factor receptor (Homo sapiens) (UniProt P00533); assay: Inhibition of EGF tyrosine kinase at 10 uM
Epidermal growth factor receptor (Homo sapiens), sequence (P00533 whole entry): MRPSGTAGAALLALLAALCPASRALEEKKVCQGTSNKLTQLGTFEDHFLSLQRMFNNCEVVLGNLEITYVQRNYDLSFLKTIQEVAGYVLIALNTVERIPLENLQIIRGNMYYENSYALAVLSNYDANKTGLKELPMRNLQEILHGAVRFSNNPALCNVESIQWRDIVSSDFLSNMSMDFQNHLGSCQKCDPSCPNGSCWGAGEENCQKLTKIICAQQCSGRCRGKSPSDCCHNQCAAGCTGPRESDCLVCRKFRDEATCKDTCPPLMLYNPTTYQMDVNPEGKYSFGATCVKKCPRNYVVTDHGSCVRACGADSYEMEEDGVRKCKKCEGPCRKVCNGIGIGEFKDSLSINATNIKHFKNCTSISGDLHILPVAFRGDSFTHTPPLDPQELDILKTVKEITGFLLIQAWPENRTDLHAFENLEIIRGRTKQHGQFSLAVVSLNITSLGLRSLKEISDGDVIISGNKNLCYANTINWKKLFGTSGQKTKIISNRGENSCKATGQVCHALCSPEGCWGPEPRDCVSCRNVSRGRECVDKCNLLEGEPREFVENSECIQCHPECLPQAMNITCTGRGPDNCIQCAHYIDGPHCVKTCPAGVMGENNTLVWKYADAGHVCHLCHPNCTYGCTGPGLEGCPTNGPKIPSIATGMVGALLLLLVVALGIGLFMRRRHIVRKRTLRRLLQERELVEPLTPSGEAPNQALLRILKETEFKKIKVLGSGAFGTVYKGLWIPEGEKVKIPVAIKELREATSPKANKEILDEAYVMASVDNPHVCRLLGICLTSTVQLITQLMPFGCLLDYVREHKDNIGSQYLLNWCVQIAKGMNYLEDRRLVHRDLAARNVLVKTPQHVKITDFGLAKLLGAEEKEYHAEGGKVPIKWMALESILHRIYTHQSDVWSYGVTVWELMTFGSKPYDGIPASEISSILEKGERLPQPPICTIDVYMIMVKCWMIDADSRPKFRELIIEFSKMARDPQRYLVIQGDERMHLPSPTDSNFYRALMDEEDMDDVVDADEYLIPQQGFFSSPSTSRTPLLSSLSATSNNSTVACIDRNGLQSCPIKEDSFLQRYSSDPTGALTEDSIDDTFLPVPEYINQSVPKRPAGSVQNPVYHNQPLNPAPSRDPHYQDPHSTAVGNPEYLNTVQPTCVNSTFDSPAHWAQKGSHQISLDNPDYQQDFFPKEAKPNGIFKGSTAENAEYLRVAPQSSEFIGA
Outline: as §1

[7] = target: Insulin receptor (Homo sapiens) (UniProt P06213); assay: Inhibition of IRK at 10 uM
Insulin receptor (Homo sapiens), sequence (P06213 28-758 limits assumed): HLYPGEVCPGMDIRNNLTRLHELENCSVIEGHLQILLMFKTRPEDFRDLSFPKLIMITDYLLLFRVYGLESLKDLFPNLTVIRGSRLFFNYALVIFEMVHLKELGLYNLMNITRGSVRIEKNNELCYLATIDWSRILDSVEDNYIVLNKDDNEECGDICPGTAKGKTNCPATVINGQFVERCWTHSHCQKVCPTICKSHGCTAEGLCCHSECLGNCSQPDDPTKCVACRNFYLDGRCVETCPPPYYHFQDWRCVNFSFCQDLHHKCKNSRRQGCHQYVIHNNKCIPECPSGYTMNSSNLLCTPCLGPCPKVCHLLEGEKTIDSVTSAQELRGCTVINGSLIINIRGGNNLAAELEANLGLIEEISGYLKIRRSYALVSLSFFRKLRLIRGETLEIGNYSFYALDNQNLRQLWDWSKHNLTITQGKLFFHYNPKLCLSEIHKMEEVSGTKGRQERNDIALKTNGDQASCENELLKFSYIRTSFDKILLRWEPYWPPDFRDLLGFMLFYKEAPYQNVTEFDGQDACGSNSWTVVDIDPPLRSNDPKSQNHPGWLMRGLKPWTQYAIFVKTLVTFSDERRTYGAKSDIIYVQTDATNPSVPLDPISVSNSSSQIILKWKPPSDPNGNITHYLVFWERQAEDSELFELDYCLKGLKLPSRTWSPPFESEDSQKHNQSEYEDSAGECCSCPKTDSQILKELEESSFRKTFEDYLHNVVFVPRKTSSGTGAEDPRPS
Insulin receptor (Homo sapiens), sequence (P06213 763-1382 limits assumed): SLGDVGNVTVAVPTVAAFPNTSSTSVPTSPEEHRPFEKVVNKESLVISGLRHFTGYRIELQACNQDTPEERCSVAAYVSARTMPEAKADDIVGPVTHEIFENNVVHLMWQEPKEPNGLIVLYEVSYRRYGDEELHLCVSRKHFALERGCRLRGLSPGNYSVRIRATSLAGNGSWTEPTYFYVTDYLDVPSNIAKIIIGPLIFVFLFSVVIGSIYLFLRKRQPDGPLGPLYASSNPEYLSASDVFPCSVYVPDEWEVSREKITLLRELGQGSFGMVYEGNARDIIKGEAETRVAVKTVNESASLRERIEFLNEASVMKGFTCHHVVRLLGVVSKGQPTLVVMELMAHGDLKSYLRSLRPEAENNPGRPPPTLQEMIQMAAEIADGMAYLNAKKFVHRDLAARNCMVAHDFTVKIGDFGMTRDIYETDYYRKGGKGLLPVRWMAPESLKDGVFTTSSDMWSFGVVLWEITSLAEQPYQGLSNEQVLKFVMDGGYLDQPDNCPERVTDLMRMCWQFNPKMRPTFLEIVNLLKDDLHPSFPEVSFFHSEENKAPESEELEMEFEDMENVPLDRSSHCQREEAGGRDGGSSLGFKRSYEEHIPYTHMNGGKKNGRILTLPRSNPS
Outline: as §1

[8] = target: Mitogen-activated protein kinase; ERK1/ERK2 (Homo sapiens) (UniProt P27361+P28482); assay: Inhibition of MAPK at 10 uM; assay type: protein assay
Mitogen-activated protein kinase; ERK1/ERK2 (Homo sapiens), sequence (P27361 whole entry, looked up): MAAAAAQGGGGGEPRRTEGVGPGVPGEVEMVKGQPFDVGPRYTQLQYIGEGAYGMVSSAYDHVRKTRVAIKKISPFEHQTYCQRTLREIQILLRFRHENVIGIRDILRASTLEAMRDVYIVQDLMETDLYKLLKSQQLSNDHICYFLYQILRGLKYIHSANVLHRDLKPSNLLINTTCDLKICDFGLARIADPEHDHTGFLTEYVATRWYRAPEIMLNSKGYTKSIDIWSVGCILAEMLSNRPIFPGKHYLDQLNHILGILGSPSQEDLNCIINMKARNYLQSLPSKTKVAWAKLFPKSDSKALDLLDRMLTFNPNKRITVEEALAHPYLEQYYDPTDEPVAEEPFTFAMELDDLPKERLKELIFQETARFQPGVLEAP
Mitogen-activated protein kinase; ERK1/ERK2 (Homo sapiens), sequence (P28482 whole entry, looked up): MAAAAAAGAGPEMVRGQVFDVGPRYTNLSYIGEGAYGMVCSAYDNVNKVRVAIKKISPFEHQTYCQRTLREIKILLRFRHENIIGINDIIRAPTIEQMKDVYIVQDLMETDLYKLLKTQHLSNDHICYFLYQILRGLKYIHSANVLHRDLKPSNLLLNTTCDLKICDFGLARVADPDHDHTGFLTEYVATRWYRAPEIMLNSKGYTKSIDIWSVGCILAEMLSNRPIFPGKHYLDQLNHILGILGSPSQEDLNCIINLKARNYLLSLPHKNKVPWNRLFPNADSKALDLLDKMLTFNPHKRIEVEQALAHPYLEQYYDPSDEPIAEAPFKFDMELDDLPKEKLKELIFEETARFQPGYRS
Outline: as §1

Dual specificity mitogen-activated protein kinase kinase 1 (Homo sapiens), sequence (Q02750 whole entry): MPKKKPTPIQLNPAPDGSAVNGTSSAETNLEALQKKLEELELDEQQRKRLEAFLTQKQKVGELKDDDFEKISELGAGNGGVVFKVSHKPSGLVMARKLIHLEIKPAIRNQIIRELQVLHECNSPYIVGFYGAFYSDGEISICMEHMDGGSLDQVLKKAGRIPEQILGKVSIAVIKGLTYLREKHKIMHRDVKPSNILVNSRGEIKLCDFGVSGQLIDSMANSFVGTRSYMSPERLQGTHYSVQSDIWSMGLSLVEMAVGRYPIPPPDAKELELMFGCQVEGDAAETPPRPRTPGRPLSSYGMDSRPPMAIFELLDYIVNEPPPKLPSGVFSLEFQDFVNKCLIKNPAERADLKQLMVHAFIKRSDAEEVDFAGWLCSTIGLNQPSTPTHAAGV

Compound | IC50 [1] [µM] | other results
O=C(c1ccccc1)n1c(=O)n(-c2ccccc2)c(=O)n1C(=O)c1ccccc1 | 100 | 
O=C(Cn1c(=O)n(-c2ccccc2)c(=O)n1CC(=O)c1ccccc1)c1ccccc1 | 100 | 
COc1ccc(CCN2C(=O)C=CC2=O)cc1 | 3 | 
Cn1c(=O)ssc1=O | 100 | 
COc1ccc(CN2C(=O)C=CC2=O)cc1 | 2.5 | 
CCCn1sc(=O)n(CC)c1=O | 10 | 
C1=CCN(Cc2ccccc2)C1 | > 100 | 
CCn1c(=O)sn(C(C)C)c1=O | 35 | 
CCOC(=O)CN1C(=O)C=CC1=O | 3 | 
O=C(O)CN1C(=O)CSC1=S [RHODANINE-3-ACETIC ACID] | 100 | 
O=C1C=CC(=O)C1 | 12 | 
Cn1sc(=O)n(Cc2ccccc2)c1=O |  | inhibition [2]: < 10%; inhibition [3]: 35%; inhibition [4]: < 10%; inhibition [5]: 16%; inhibition [6]: 25%; inhibition [7]: 20%; inhibition [8]: < 10%
O=C1CNC(=O)N1 [HYDANTOIN] | 100 | 
O=C1C=CC(=O)N1CCCCCc1ccccc1 | 3 | 
O=C1CCCN1Cc1ccccc1 | > 100 | 
NN1C(=O)CSC1=S [AMINORHODANINE] | 100 | 
CCn1sc(=O)n(CC)c1=O | 25 | 
CCn1c(=O)sn(C2CCCCC2)c1=O | 10 | inhibition [2]: < 10%; inhibition [3]: < 10%; inhibition [4]: < 10%; inhibition [5]: 23%; inhibition [6]: < 10%; inhibition [7]: < 10%; inhibition [8]: < 10%
O=C1CCC(=O)C1 | > 100 | 
O=C1CSC(=O)N1 [THIAZOLIDINEDIONE] | 100 | 
COc1ccc(CCN2C(=O)CSC2=S)cc1 | 100 | 

Now from value to compound, other results behind:

IC50 [1] [µM] | Compound | other results
6 | Cn1sc(=O)n(-c2ccccc2Br)c1=O | 
6 | Cn1sc(=O)n(-c2ccc(C(F)(F)F)cc2)c1=O | inhibition [2]: < 10%; inhibition [3]: < 10%; inhibition [4]: < 10%; inhibition [5]: < 10%; inhibition [6]: 17%; inhibition [7]: 36%; inhibition [8]: < 10%
6 | CCn1sc(=O)n(-c2ccccc2)c1=O | 
> 50 | O=C1CCC(=O)N1Cc1ccccc1 | 
5 | Cc1ccc(-n2c(=O)sn(C)c2=O)cc1 | 
5 | CCn1c(=O)sn(C)c1=O | 
50 | O=C(CN1C(=O)CSC1=S)c1ccccc1 | 
35 | O=C1CSC(=S)N1CCc1ccccc1 | 
100 | O=C1CSC(=O)N1Cc1ccccc1 | 
10 | O=c1sn(Cc2ccccc2)c(=O)n1Cc1ccccc1 | inhibition [2]: < 10%; inhibition [3]: 27%; inhibition [4]: < 10%; inhibition [5]: 35%; inhibition [6]: < 10%; inhibition [7]: 19%; inhibition [8]: < 10%
1.1 | Cn1sc(=O)n(-c2ccc(Br)cc2)c1=O | 
2 | O=C1C=CC(=O)N1CCc1ccccc1 | 
100 | Cn1sc(=O)n(C2CCCCC2)c1=O | 
2 | CCOC(=O)Cn1c(=O)sn(C)c1=O | inhibition [2]: 19%; inhibition [3]: < 10%; inhibition [4]: < 10%; inhibition [5]: 15%; inhibition [6]: 19%; inhibition [7]: 50%; inhibition [8]: < 10%
7 | CCn1sc(=O)n(Cc2ccccc2)c1=O [KRM-7777] | 
12 | O=c1ssc(=O)n1-c1ccccc1 | 
4 | Cn1sc(=O)n(-c2ccc(Cl)cc2)c1=O | 
2 | Cn1sc(=O)n(-c2cccc3ccccc23)c1=O | 
100 | Cn1c(=O)n(-c2ccccc2)c(=O)n1C | 
4 | Cn1sc(=O)n(-c2ccc(F)cc2)c1=O | 
100 | O=C1CNC(=O)N1Cc1ccccc1 | 
4 | Cn1sc(=O)n(-c2cccc(Br)c2)c1=O | 
12 | O=c1ssc(=O)n1Cc1ccccc1 | 
2 | Cn1sc(=O)n(-c2ccccc2)c1=O | 
8.5 | CCn1sc(=O)n(-c2ccc([N+](=O)[O-])cc2)c1=O | inhibition [2]: < 10%; inhibition [4]: < 10%; inhibition [5]: < 10%; inhibition [6]: 40%; inhibition [7]: 46%; inhibition [8]: 10%
